# Laboratory results from ChEMBL document CHEMBL1287725, “N-(8-(3-ethynylphenoxy)octyl-1-deoxynojirimycin suppresses growth and migration of human lung cancer cells” (Bioorg Med Chem Lett, 2010).
# pIC50: −log10 of the molar value. Active and inactive are the calls of the source. The calls are words filed in the database; no cut-off is given here.
# Legend:
# [1] = test system: A549; experiment: Inhibition of human A549 cell migration at 100 uM after 24 hrs by wound-healing assay; type: functional, cell-based
# Summary of the method: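 Confluent A549 monolayers (3 x 10^4 cells seeded overnight, F12K/10% FBS) were scratched with a 200 µl pipette tip and washed. They were incubated at 37 °C in 10% FBS F12K with or without compound, and migration into the wound was photographed at 0 and 24 h.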
# [2] = test system: A549; experiment: Antiproliferative activity against human A549 cells after 72 hrs by MTT assay; type: functional, cell-based; conditions: A549, 72 h
# Summary of the method: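 A549 cells (2.5 x 10^3/well) in F12K with 10% FBS, seeded overnight, then exposed to a range of doses for 72 h. MTT was added to a final 0.5 mg/ml for 3 h. Formazan was dissolved in DMSO and absorbance read. Triplicates, three experiments; IC50 given as mean of three experiments.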
# [3] = test system: A549; experiment: Inhibition of human A549 cell migration assessed as prevention of actin stress fibre formation at 100 uM after 24 hrs by TRITC-phalloidin staining; type: functional, cell-based
# Summary of the method: (§1)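 A549 cells on glass coverslips were seeded overnight, then exposed 24 h. They were fixed with 4% paraformaldehyde, permeabilised with 0.1% Triton X-100, blocked with 1% BSA, and stained 60 min with TRITC-phalloidin for F-actin. Stress fibres were examined by confocal microscopy (100x oil). Repeated three times.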
# [4] = test system: A549; experiment: Cell cycle arrest in human A549 cells assessed as accumulation at G2/M phase at 100 uM after 24 hrs using propidium iodide staining by flow cytometry relative to control; type: functional
# Summary of the method: (§2)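 A549 cells were seeded overnight in F12K/10% FBS, then treated 24 h. They were harvested with trypsin-EDTA, fixed in 70% ethanol at −20 °C for at least 2 h, and treated with RNase A 200 µg/ml at 25 °C for 30 min. Staining was with propidium iodide 50 µg/ml for 30 min at 4 °C. 10,000 nuclei per sample were scored by flow cytometry for G1, S and G2/M percentages. Triplicate, repeated three times.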
# [5] = test system: A549; experiment: Cell cycle arrest in human A549 cells assessed as accumulation at S phase at 50 uM after 24 hrs using propidium iodide staining by flow cytometry relative to control; type: functional; summary of the method: as §2
# [6] = test system: A549; experiment: Effect on surface oligosaccharide expression in human A549 cells assessed as inhibition of binding of L-PHA-[…] to cell surface at 50 uM after 24 hrs by flow cytometry; type: functional, cell-based
# [7] = test system: A549; experiment: Cell cycle arrest in human A549 cells assessed as accumulation at G2/M phase at 50 uM after 24 hrs using propidium iodide staining by flow cytometry relative to control; type: functional; summary of the method: as §2
# [8] = test system: A549; experiment: Cell cycle arrest in human A549 cells assessed as accumulation at S phase at 100 uM after 24 hrs using propidium iodide staining by flow cytometry relative to control; type: functional; summary of the method: as §2
# [9] = test system: A549; experiment: Cell cycle arrest in human A549 cells assessed as accumulation at G1 phase at 100 uM after 24 hrs using propidium iodide staining by flow cytometry relative to control; type: functional; summary of the method: as §2
# [10] = test system: A549; experiment: Induction of apoptosis in human A549 cells at 50 uM after 24 to 72 hrs using annexin V and propidium iodide staining by flow cytometry; type: functional, cell-based
# Summary of the method: (§3)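 A549 cells were seeded and, the next day, treated in complete medium at 0, 50 or 100 µM for 24, 48 and 72 h. Cells were collected and washed twice with DPBS, then stained with an annexin V-FITC/propidium iodide kit. Annexin V-positive cells were quantified by flow cytometry. Triplicate, repeated three times.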
# [11] = test system: A549; experiment: Cell cycle arrest in human A549 cells assessed as accumulation at G1 phase at 50 uM after 24 hrs using propidium iodide staining by flow cytometry relative to control; type: functional; summary of the method: as §2
# [12] = test system: A549; experiment: Induction of apoptosis in human A549 cells assessed as increased mitochondrial membrane depolarization at 100 uM after 48 hrs using JC-1 dye by flow cytometry; type: functional, cell-based
# Summary of the method: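 After 48 h exposure, A549 cells were harvested and stained with JC-1. The red-to-green fluorescence shift (green/red ratio) was measured by flow cytometry as mitochondrial depolarisation. Mean ± SD, n=3.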
# [13] = test system: A549; experiment: Inhibition of human A549 cell migration assessed as disruption of actin assembly at 100 uM after 24 hrs by TRITC-phalloidin staining; type: functional, cell-based; summary of the method: as §1
# [14] = test system: A549; experiment: Induction of apoptosis in human A549 cells at 100 uM after 24 to 72 hrs using annexin V and propidium iodide staining by flow cytometry; type: functional, cell-based; summary of the method: as §3
SMILES,inhibition [1],pIC50 [2],inhibition [3],Activity [4] [%],Activity [5] [%],inhibition [6],Activity [7] [%],Activity [8] [%],Activity [9] [%],Activity [10],Activity [11] [%],Activity [12],inhibition [13],Activity [14]
C#Cc1cccc(OC)c1,inactive,< 3.00,–,–,–,–,–,–,–,–,–,–,–,–
C#Cc1cccc(OCCCCCCCCN2C[C@H](O)[C@@H](O)[C@H](O)[C@H]2CO)c1,Active,4.29,Active,5.44,13.93,Active,9.97,4.85,89.1,Active,77.69,Active,Active,Active
OC[C@H]1NC[C@H](O)[C@@H](O)[C@@H]1O [DUVOGLUSTAT],inactive,< 3.00,–,–,–,Active,–,–,–,–,–,–,–,–
